Screens deposited in PubChem by Johns Hopkins Ion Channel Center.
Only some compounds are listed: those with a hit (about 2.3% of all), similar ones and a draw of the others.
TRPC4 agonist = activators of mouse TRPC4 channel | Q9QUQ5 | HEK293 TRPC4beta/mu-opioid, Fluo4 calcium fluorescence; hits give high values | B-score at 10 µM | hit rate 0.49% among 310,000 | AID 2237;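 active = B-score above 5 SD of library B-scores, and initial fluorescence ratio not above library mean plus 5 SD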;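 note: positive B-score marks a calcium rise read as TRPC4 activation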
Target sequence (Q9QUQ5 whole entry, looked up): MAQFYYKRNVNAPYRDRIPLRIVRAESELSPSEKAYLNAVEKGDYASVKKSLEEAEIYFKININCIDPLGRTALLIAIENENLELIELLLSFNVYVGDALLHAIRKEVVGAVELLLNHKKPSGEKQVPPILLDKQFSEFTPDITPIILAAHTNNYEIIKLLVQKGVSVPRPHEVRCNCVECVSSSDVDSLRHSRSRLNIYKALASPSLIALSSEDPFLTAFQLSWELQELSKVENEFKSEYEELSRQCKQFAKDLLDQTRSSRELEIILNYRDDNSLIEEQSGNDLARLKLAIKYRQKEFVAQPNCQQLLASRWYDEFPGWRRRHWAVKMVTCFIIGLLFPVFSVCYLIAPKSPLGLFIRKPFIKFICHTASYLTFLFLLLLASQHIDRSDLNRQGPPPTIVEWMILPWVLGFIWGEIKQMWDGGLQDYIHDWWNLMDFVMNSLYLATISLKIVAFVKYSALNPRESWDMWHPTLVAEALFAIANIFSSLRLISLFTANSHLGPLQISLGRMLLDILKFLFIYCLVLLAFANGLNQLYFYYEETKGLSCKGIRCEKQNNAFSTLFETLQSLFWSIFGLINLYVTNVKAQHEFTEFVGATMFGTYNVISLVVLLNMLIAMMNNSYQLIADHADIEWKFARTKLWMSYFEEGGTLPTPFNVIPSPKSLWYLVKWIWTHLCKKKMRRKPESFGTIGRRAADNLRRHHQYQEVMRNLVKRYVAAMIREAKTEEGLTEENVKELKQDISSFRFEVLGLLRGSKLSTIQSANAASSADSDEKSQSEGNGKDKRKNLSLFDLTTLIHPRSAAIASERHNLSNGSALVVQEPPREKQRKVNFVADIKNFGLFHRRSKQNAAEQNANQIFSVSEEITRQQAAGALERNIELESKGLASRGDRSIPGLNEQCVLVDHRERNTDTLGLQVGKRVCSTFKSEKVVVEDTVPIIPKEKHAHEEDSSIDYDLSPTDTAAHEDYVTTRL
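Assay system: HEK293 cells stably co-expressing mouse TRPC4beta and mu-opioid receptor / Timing: Fluo4 dye loading 45 min at room temperature, 110 s recording / Signal: Fluo4 calcium-sensitive dye fluorescence, kinetic, 1 Hz baseline / Read-out: integrated baseline-normalised fluorescence ratio, converted to per-well B score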
TRPC6 inhibitor = blocks the mouse TRPC6 cation channel; Q61143; HEK293-TRPC6, membrane potential dye, ACh-evoked depolarization; hits give low values; B-score at 10 µM; hit rate 1.1% among 310,000; AID 2553;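 active = B-score under library mean minus 3 SD, initial fluorescence not abnormally high, positive integrated signal ratio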;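 note: B-score derived from integrated fluorescence ratio over the kinetic read; more negative B-score means stronger inhibition of depolarization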
TRPC4 PAM = allosterically enhances the mouse TRPC4 cation channel; Q9QUQ5; HEK293 TRPC4beta/mu-opioid, DAMGO EC20, Fluo-4 Ca2+ flux; hits give high values; B-score at 10 µM; hit rate 0.42% among 310,000; AID 2227;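 active = B-score of calcium response area above 5 SD of library B-scores, with initial fluorescence ratio within 5 SD of library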
TRPC4 block = TRPC4 (mouse) channel inhibition; HEK293 TRPC4beta/mu-opioid, DAMGO-evoked Fluo4 calcium flux; hits give low values; B-score at 10 µM; hit rate 0.39% among 300,000;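 active = B-score over 3 SD under the library average, no early fluorescence shift, positive overall ratio signal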
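Assay system: HEK293 cells with stable TRPC4beta plus mu-opioid receptor expression. Dosing: single dose. Measured by: Fluo4 Ca2+ flux fluorescence. Also added: DAMGO in two steps, submaximal then maximal. Read-out: B score from integrated Fluo4 fluorescence ratio.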
TRPC6 act = mouse TRPC6 channel activation; Q61143; HEK293-TRPC6 membrane potential dye fluorescence; hits give high values; B-score at 10 µM; hit rate 0.13% among 310,000;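 active = B-score of the integrated fluorescence ratio above library mean plus 3 SD, and starting fluorescence ratio within library mean plus 5 SD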;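 note: higher score means more depolarization so channel activation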
TRPC4 spec 2 = mouse TRPC4 off-target activity of TRPC6 inhibitors, second screen | shares compounds with TRPC6 inhibitor | HEK293 TRPC4/MOR, membrane potential dye fluorescence; channel activated by saturating DAMGO dose | inhibition, % at 10 µM | hit rate 42% among 920 | AID 2776;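 active = compounds whose fluorescence signal differed from control wells by over 3 SD, either direction, in both duplicate plates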
TRPC4 spec = tests whether TRPC6 inhibitors also affect mouse TRPC4; shares compounds with TRPC6 inhibitor; HEK293 TRPC4/mu-opioid, membrane potential fluorescence; activity change, negative = inhibition, % at 10 µM; hit rate 61% among 920;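 active = rise or fall in signal beyond 3 SD of buffer-only wells in both replicate plates, either sign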;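 note: integrated kinetic ratio of fluorescence range over baseline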
HEK293 MPD ctr 2-1 = second counter-screen for TRPC6 inhibitors: parental HEK293 cells; AID 2779; parental HEK293 membrane potential dye fluorescence; maximal acetylcholine challenge after compound addition; hit rate 31% among 920; shares compounds with TRPC6 inhibitor; signal change vs control, % at 10 µM;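 active = membrane potential signal moving either way by over 3 SD of the maximum-effect control, in both duplicate plates, meaning non-specific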
HEK293 MPD ctr-1 = checks TRPC6 inhibitor effects in parental HEK293 cells | shares compounds with TRPC6 inhibitor | parental HEK293 membrane potential dye fluorescence | membrane potential signal change, % at 10 µM | hit rate 60% among 920 | AID 2780;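 active = membrane potential signal shifting up or down by more than 3 SD of buffer-only wells, on both duplicate plates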
HEK293 MPD ctr-2 = checks TRPC6 modulator effects in parental HEK293 cells; membrane potential dye fluorescence; AID 488924; hit rate 51% among 2,400; shares compounds with TRPC6 inhibitor; membrane potential signal change, % at 10 µM;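 active = membrane potential signal moves up or down beyond 5 SD from buffer-only wells, on both duplicate plates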
HEK293 MPD ctr 2-2 = parental HEK293 nonspecific activity of TRPC6 modulators, second screen | shares compounds with TRPC6 inhibitor | hit rate 14% among 2,400 | membrane potential dye fluorescence; after compound, maximal acetylcholine stimulation | inhibition, % at 10 µM;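 active = membrane potential signal drops by more than 5 SD from the mean control signal, in both duplicate plates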
TRPC4 ctr mod = selectivity of TRPC6 modulators against mouse TRPC4. shares compounds with TRPC6 inhibitor. HEK293 TRPC4/mu-opioid, membrane potential fluorescence. percent change from control (negative = decrease, positive = increase), % at 10 µM. hit rate 69% among 2,400. AID 488927;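 active = membrane potential signal moved up or down beyond 5 SD of buffer control wells, in both duplicate plates, actives on both sides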
TRPC4 ctr inh 2 = second selectivity test of TRPC6 modulators against mouse TRPC4. shares compounds with TRPC6 inhibitor. HEK293 TRPC4/mu-opioid, membrane potential dye fluorescence; stimulated with maximal-effect DAMGO. inhibition, % at 10 µM. hit rate 55% among 2,400. AID 488928;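 active = drop in membrane potential signal beyond 5 SD of the control wells in both duplicate plates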;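 note: TRPC4 counter screen for TRPC6 hits run under conditions tuned for TRPC6 not TRPC4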
TRPC6 block conf = mouse TRPC6 inhibitor confirmation | shares compounds with TRPC6 inhibitor | HEK293-TRPC6, membrane potential dye, ACh-evoked depolarization | inhibition, % at 10 µM | hit rate 43% among 3,300;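 active = fluorescence ratio falls more than 5 SD below the full-stimulation control mean, in both duplicate runs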;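 note: integrated fluorescence ratio of peak minus minimum over baseline after agonist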
TRPC6 act confirm = mouse TRPC6 activator confirmation. shares compounds with TRPC6 inhibitor. HEK293-TRPC6 membrane potential dye fluorescence, FDSS. activation, % at 10 µM. hit rate 11% among 2,800;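 active = ratio signal rise beyond 5 SD above unstimulated control wells' mean, seen in both duplicate runs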
Large screens that a line does not name were inactive (follow-up assays come after a bar, where shown).

COc1ccc(N2CCN(C(=O)c3ccc(N(C)S(=O)(=O)c4ccc(OC)cc4)cc3)CC2)cc1	none
CN1CCN(C2=Nc3cc(Cl)ccc3Nc3ccccc32)CC1	TRPC6 inhibitor -6.9 | TRPC4 spec 2 inactive | TRPC4 spec inactive | HEK293 MPD ctr 2-1 -2.0% | HEK293 MPD ctr-1 inactive | TRPC6 block conf inactive | TRPC6 act confirm inactive
Cn1c(=O)c2[nH]c(CN3CCN(Cc4ccccc4)CC3)nc2n(C)c1=O	none
C=C(C)Cc1c(C)c(C#N)c2nc3ccccc3n2c1NCCCN(C)C	TRPC6 inhibitor -7.25 | TRPC4 spec 2 48.5% | TRPC4 spec -16.1% | HEK293 MPD ctr 2-1 inactive | HEK293 MPD ctr-1 -353.5% | TRPC6 block conf inactive | TRPC6 act confirm inactive
Cn1c(=O)[nH]c(=O)c2c1nc(N1CCN(Cc3ccccc3)CC1)n2CCSc1ncccn1	TRPC6 inhibitor -7.91 | HEK293 MPD ctr-2 -329.0% | HEK293 MPD ctr 2-2 96.5% | TRPC4 ctr mod -59.0% | TRPC4 ctr inh 2 62.5% | TRPC6 block conf 58.0% | TRPC6 act confirm inactive
O=C(Nc1cccc2ccccc12)/C(=C/c1ccc([N+](=O)[O-])cc1)NC(=O)c1ccccc1	TRPC6 inhibitor -6.03 | HEK293 MPD ctr-2 inactive | HEK293 MPD ctr 2-2 inactive | TRPC4 ctr mod inactive | TRPC4 ctr inh 2 71.0% | TRPC6 block conf 58.5% | TRPC6 act confirm inactive
COc1ccc(-c2csc(NC(=O)c3ccccc3NS(=O)(=O)c3ccc(F)c(F)c3)n2)cc1	TRPC6 inhibitor -5.29 | HEK293 MPD ctr-2 inactive | HEK293 MPD ctr 2-2 inactive | TRPC4 ctr mod -15.0% | TRPC4 ctr inh 2 56.5% | TRPC6 block conf 64.5% | TRPC6 act confirm inactive
Cn1nc([N+](=O)[O-])c(C(C#N)c2ccccn2)c(Cl)c1=O (stereo not drawn)	none
COCCNC(=O)CCn1nc(-c2ccc(C)cc2)ccc1=O	none
C=CCc1cccc(CNc2nc3ccccc3n2C(C)C)c1O	none
O=C1CCCc2ccccc2N1Cc1ccc(F)cc1	none
COCCN1CC(O)=C(c2nc3ccccc3c(=O)[nH]2)C1=N	none
COc1ccc([N+](=O)[O-])cc1NC(=O)C(C)OC(=O)C1CCC1 (stereo not drawn)	none
COc1cccc(C(=O)NCC(=O)NCc2cc(=O)n(C)c(=O)n2C)c1OC	none
OC(C#CCN1CCCC1)(c1ccccc1)c1ccccc1	TRPC6 inhibitor -8.7 | TRPC4 spec 2 inactive | TRPC4 spec 2.5% | HEK293 MPD ctr 2-1 -14% | HEK293 MPD ctr-1 5.6% | TRPC6 block conf 66%
COc1ccc(C(=O)NC(=S)N(CCC(C)C)c2c(N)n(Cc3ccccc3)c(=O)[nH]c2=O)cc1	TRPC6 inhibitor -5.5 | HEK293 MPD ctr-2 inactive | HEK293 MPD ctr 2-2 inactive | TRPC4 ctr mod inactive | TRPC4 ctr inh 2 inactive | TRPC6 block conf inactive | TRPC6 act confirm inactive
COc1ccccc1OCCn1ccnc1	none
COc1ccc(-c2csc(N(CCCN(C)C)C(=O)c3ccccc3F)n2)cc1	TRPC6 inhibitor -6.5 | HEK293 MPD ctr-2 inactive | HEK293 MPD ctr 2-2 inactive | TRPC4 ctr mod inactive | TRPC4 ctr inh 2 85% | TRPC6 block conf 51% | TRPC6 act confirm inactive
COc1ccc(-c2c([C@H]3[C@H]4C=CC[C@@H](C)[C@@H]4C(=O)N3Cc3ccccc3)ccc3ccccc23)cc1OC	none
CN(C)c1nc(N)c(C(=O)N=C(N)N)nc1Cl	TRPC6 inhibitor -7.34 | TRPC4 spec 2 inactive | TRPC4 spec -23.7% | HEK293 MPD ctr 2-1 inactive | HEK293 MPD ctr-1 -364.0% | TRPC6 block conf inactive | TRPC6 act confirm inactive
Cc1scc2c1N(C(=O)CN1CCN(C)CC1)c1ccccc1NC2=O	TRPC6 inhibitor -6.5 | HEK293 MPD ctr-2 inactive | HEK293 MPD ctr 2-2 86% | TRPC4 ctr mod inactive | TRPC4 ctr inh 2 inactive | TRPC6 block conf 78% | TRPC6 act confirm inactive
CCOC(=O)c1ccc(Oc2cc(C)nc(Cl)n2)cc1	none
CCN1C(=O)/C(=C\N2CCCCCC2)SC1=S	TRPC6 inhibitor -7.23 | TRPC4 spec 2 inactive | TRPC4 spec inactive | HEK293 MPD ctr 2-1 inactive | HEK293 MPD ctr-1 inactive | TRPC6 block conf inactive | TRPC6 act confirm inactive
c1cc(Nc2ncnc3sc4c(c23)CCC4)ccn1	TRPC6 inhibitor -5.6 | HEK293 MPD ctr-2 -242% | HEK293 MPD ctr 2-2 67% | TRPC4 ctr mod -39% | TRPC4 ctr inh 2 38% | TRPC6 block conf 55% | TRPC6 act confirm inactive
Cc1nc(=S)c2c([nH]1)-c1ccccc1CC21CCCCC1	none
COc1cc2ccccc2nn1	none
COc1ccccc1NC(=O)Nc1nc(CC(=O)N2CCN(c3ccccc3OC)CC2)cs1	none
COc1cc(/C=N/NC(=O)Cn2nc([N+](=O)[O-])cc2C)cc(Br)c1OCc1ccccc1	TRPC6 inhibitor -5.1 | HEK293 MPD ctr-2 inactive | HEK293 MPD ctr 2-2 inactive | TRPC4 ctr mod inactive | TRPC4 ctr inh 2 inactive | TRPC6 block conf inactive | TRPC6 act confirm inactive
CCCN(CC1CC1)C(=O)CCc1nnc(CCc2c[nH]c3ccccc23)o1	TRPC6 inhibitor -6.8 | TRPC4 spec 2 inactive | TRPC4 spec 2.7% | HEK293 MPD ctr 2-1 inactive | HEK293 MPD ctr-1 0.9% | TRPC6 block conf inactive | TRPC6 act confirm inactive
